The results in this text go back to PubChem BioAssay AID652011 (Sanford-Burnham Center for Chemical Genomics, 2013).

Each structure is given as a SMILES string. Values joined by “and” are separate entries in the source; they are usually repeats but may differ in a detail not shown here. Equal entries are not always repeated.

This assay deals with Hypoxia-inducible factor 1-alpha (Homo sapiens) (UniProt Q16665). Briefly: HIF-1a and HIF-2a reporter inhibitors, SAR follow-up, cell-based, luminescence, MIAPaCa-2, 786-0, panel (AID 652011). The following applies: MIAPaCa-2/PANC HIF reporter, luciferase luminescence, desferoxamine, overnight, HIF1a, run 2; at 99 µM (top of the series). The essentials: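 Also added: desferoxamine added before compound. Dosing: compounds from 10 mM and 0.3125 mM stocks, 1% DMSO final. Timing: overnight seeding and compound exposure, 37 °C, 5% CO2, 10-min detection. Detection: luciferase luminescence with One-Glo reagent.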

As usually defined, the inhibition is the relative decrease from the control value, in per cent.

Chain of Hypoxia-inducible factor 1-alpha (Homo sapiens) (Q16665 whole entry, looked up): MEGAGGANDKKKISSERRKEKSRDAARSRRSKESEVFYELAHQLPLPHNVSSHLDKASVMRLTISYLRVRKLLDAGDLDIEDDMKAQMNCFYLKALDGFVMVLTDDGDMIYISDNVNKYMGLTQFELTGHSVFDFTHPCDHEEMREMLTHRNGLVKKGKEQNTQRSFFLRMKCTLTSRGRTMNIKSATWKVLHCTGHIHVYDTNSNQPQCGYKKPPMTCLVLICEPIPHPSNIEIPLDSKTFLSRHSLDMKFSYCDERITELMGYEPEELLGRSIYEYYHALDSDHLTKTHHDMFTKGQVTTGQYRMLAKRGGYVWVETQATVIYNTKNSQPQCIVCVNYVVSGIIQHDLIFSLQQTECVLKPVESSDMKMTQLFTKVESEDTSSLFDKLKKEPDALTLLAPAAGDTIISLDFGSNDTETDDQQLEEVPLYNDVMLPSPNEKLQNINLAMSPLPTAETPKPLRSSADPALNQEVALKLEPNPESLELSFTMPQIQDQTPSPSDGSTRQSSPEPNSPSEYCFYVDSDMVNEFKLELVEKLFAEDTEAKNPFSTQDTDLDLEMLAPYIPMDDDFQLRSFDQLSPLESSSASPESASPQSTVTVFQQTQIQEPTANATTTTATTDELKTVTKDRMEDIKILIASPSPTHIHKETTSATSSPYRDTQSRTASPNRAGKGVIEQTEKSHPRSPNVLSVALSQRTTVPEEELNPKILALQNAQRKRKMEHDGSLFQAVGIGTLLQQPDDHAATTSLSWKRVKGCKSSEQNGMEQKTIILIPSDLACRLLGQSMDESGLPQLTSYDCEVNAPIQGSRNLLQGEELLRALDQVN

`CCNC(=O)CCc1nc(-c2ccccc2Cl)no1`: the inhibition was -3.81%.
Under `CC(C)(C)c1ccc(-c2noc(CCC(=O)Nc3ccccc3)n2)cc1` stands 60.5%; under `CC(C)(C)NC(=O)CCc1nc(-c2ccccc2)no1`, -36.5%.
`CCNC(=O)CCc1nc(-c2cccc(F)c2)no1`: the inhibition was -31.8%.
Under `CC(C)c1ccc(-c2noc(CCC(=O)NC3CC3)n2)cc1` stands -9.97%.
`COc1cccc(NC(=O)CCc2nc(-c3ccc(C(C)(C)C)cc3)no2)c1`: the inhibition is 81.2%.
For `CCCNC(=O)CCc1nc(-c2ccc(C(C)(C)C)cc2)no1`, the inhibition worked out at 9.39%.
Under `CC(C)(C)c1ccc(-c2noc(CCC(=O)NC3CCC3)n2)cc1` stands 54.4%; under `CCCCc1ccc(-c2noc(CCC(=O)NC3CC3)n2)cc1`, 36%; under `CC(C)(C)c1ccc(-c2noc(CCC(=O)O)n2)cc1`, 94.9%.
Under `CC(C)NC(=O)CCc1nc(-c2ccc(C(C)(C)C)cc2)no1` stands 26.5%; under `CC(C)(C)c1ccc(-c2noc(CCC(N)=O)n2)cc1`, 31.2% and -6.5%.
Turning to `CCCCc1ccc(-c2noc(CCC(=O)NCC)n2)cc1`, the inhibition was 17.4%.
Under `CNC(=O)CCc1nc(-c2ccc(OC)cc2)no1` stands -31.5%.
Consider `CCCCc1ccc(-c2noc(CCC(=O)NC)n2)cc1`, for which the inhibition is 9.8%.
`CCCCc1ccc(-c2noc(CCC(=O)NC(C)(C)C)n2)cc1`: the inhibition was 93%.
On to `CC(C)(C)c1ccc(-c2noc(CCC(=O)NC3CCCC3)n2)cc1`, for which the inhibition worked out at 81.4%.
Consider `CCNC(=O)CCc1nc(-c2c(Cl)cccc2Cl)no1`, for which the inhibition amounted to 28.8%.
Under `COC(=O)CCc1nc(-c2ccc(C(C)(C)C)cc2)no1` stands 93.8%.
Under `CCCCc1ccc(-c2noc(CCC(=O)NC(C)CC)n2)cc1` (stereo unspecified) stands 58.1%; under `CCNC(=O)CCc1nc(-c2ccc(C(C)C)cc2)no1`, -15.6%; under `CC(C)c1ccc(-c2noc(CCC(=O)NC(C)(C)C)n2)cc1`, 38.8%.
On to `CC(C)(C)c1ccc(-c2noc(CCC(=O)NC3CCCCC3)n2)cc1`, for which the inhibition worked out at 55.9%.
Under `CCC(C)NC(=O)CCc1nc(-c2ccccc2)no1` (stereo unspecified) stands -19.7%; under `CCC(C)NC(=O)CCc1nc(-c2ccc(C(C)(C)C)cc2)no1` (stereo unspecified), -28.9%.
In the case of `CCc1ccc(-c2noc(CCC(=O)NC)n2)cc1`, the inhibition was -34.1%.
Turning to `CCOc1ccc(-c2noc(CCC(=O)NC)n2)cc1`, the inhibition was -24%.
As for `CCNC(=O)CCc1nc(-c2cccc(C)c2)no1`, the inhibition is -31.6%.
Under `CC(C)(C)c1ccc(-c2noc(CCC(=O)Nc3cccnc3)n2)cc1` stands 85.6%.
Under `CNC(=O)CCc1nc(-c2ccc(C)cc2)no1` stands 20.3%; under `CC(C)(C)c1ccc(-c2noc(CCC(=O)N3CCCCC3)n2)cc1`, 103%.
